Experiments:
Dipeptidyl peptidase 4 = Dipeptidyl peptidase 4 (Homo sapiens, UniProt P27487); assay: Inhibitory activity against human recombinant Dipeptidylpeptidase IV
How it was run: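 Human recombinant enzyme run in a fluorometric assay with Gly-Pro-AMC as substrate. Cleavage releases fluorescent 7-amino-4-methylcoumarin, which is read to give IC50 values.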

Dipeptidyl peptidase 2 = Dipeptidyl peptidase 2 (Homo sapiens, UniProt Q9UHL4); assay: Inhibitory activity against human quiescent cell proline dipeptidase
[1] = Inhibitory activity against human aminopeptidase P
Prolyl endopeptidase [2] = target: T1, Prolyl endopeptidase (Homo sapiens, UniProt P48147); assay: Inhibitory activity against human prolylendopeptidase
T1 sequence (P48147 whole entry): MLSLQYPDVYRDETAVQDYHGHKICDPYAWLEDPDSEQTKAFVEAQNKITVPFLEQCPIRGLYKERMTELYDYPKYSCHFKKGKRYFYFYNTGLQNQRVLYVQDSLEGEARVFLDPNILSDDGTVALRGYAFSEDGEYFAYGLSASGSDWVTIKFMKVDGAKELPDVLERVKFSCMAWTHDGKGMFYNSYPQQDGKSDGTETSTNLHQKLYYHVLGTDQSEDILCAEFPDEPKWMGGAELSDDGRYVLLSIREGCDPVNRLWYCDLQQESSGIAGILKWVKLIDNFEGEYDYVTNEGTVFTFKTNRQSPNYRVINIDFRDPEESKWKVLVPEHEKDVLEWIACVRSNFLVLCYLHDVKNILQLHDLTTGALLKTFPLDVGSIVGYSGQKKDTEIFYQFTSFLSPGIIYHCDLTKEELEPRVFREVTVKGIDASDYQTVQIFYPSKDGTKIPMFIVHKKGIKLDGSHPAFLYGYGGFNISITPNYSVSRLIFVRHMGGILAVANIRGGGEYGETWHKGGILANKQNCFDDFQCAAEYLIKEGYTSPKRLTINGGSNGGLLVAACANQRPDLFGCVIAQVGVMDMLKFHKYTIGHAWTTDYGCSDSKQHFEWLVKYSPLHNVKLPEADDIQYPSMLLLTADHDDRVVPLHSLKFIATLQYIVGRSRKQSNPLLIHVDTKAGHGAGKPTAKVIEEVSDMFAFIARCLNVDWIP

Prolyl endopeptidase [3] = target: T1, Prolyl endopeptidase; assay: Inhibitory activity against human prolyl endopeptidase

Sequence of Dipeptidyl peptidase 4 (P27487 whole entry): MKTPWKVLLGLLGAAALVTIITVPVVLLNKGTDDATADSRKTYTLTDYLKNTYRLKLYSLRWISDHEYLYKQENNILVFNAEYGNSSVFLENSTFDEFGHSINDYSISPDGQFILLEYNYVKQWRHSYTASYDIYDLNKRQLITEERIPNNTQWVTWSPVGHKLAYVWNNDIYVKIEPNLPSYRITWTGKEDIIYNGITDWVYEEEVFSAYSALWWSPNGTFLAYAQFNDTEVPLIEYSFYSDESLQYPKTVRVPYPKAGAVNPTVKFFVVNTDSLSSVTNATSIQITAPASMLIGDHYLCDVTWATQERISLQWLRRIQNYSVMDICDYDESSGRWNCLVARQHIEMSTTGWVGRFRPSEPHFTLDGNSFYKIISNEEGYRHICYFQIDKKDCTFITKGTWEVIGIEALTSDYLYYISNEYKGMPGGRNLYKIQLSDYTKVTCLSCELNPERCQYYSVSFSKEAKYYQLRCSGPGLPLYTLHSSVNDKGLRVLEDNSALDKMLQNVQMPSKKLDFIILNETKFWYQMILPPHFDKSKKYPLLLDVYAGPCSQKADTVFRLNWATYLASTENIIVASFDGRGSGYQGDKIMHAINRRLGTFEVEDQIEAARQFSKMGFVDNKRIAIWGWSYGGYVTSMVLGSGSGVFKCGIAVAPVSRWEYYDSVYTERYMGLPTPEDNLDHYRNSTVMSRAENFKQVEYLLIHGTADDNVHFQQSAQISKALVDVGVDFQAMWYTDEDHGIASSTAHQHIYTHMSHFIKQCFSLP

SMILES	IC50 (Dipeptidyl peptidase 4)	IC50 (Dipeptidyl peptidase 2)	IC50 [1]	IC50 (Prolyl endopeptidase [2])	IC50 (Prolyl endopeptidase [3])
N[C@H](C(=O)N1CCCC1)[C@@H]1CC[C@H](OC(=O)Nc2ccc(I)cc2)C1	670 nM	250 nM	> 100 µM	–	–
N[C@@H](C(=O)N1CCSC1)[C@H]1CC[C@@H](OC(=O)Nc2cccc(F)c2)C1	1200 nM	540 nM	> 100 µM	> 100 µM	–
N[C@H](C(=O)N1CCSC1)[C@H]1CC[C@@H](OC(=O)Nc2cccc(F)c2)C1	210 nM	75 nM	> 100 µM	> 100 µM	–
N[C@H](C(=O)N1CCCC1)[C@H]1CC[C@@H](OC(=O)Nc2ccccc2-c2ccccc2)C1	3900 nM	870 nM	> 100 µM	–	–
N[C@H](C(=O)N1CCSC1)[C@H]1CC[C@@H](OC(=O)Nc2ccc(Cl)c(Cl)c2)C1	280 nM	14 nM	> 100 µM	–	–
COc1ccc(NC(=O)O[C@@H]2CC[C@H]([C@H](N)C(=O)N3CCSC3)C2)cc1	240 nM	43 nM	> 100 µM	–	–
N[C@H](C(=O)N1CCCC1)[C@@H]1CC[C@@H](OC(=O)Nc2ccc(I)cc2)C1	110 nM	820 nM	> 100 µM	–	–
N[C@H](C(=O)N1CCSC1)[C@H]1CC[C@H](NC(=O)Nc2cccc3ccccc23)C1	43 nM	26 nM	> 100 µM	2.1 µM	–
CS(=O)(=O)NCCS(=O)(=O)N[C@H]1CC[C@H]([C@H](N)C(=O)N2CCCC2)C1	95 nM	2000 nM	> 100 µM	> 100 µM	–
COc1ccc(NC(=O)O[C@H]2CCC[C@H]([C@H](N)C(=O)N3CCCC3)C2)cc1	480 nM	780 nM	> 100 µM	> 100 µM	–
O=C(N[C@H](C(=O)N1CCCC1)[C@@H]1CC[C@@H](O)C1)OCc1ccccc1	–	–	> 100 µM	–	–
COc1ccc(NC(=O)O[C@@H]2CC[C@H]([C@H](N)C(=O)N3CCCC3)C2)cc1	1100 nM	630 nM	> 100 µM	–	–
COC1=N[C@H](C(C)C)C(OC)=N[C@H]1[C@H]1CCCC(O)C1 (some centres undefined)	–	–	> 100 µM	–	–
N[C@H](C(=O)N1CCSC1)[C@H]1CC[C@H](NC(=O)c2cccc3ccccc23)C1	47 nM	240 nM	> 100 µM	1.4 µM	–
COC(=O)[C@H](NC(=O)OCc1ccccc1)[C@@H]1CC[C@H](O)C1	–	–	> 100 µM	–	–
COC(=O)[C@@H](NC(=O)OCc1ccccc1)[C@@H]1CC[C@H](O)C1	–	–	> 100 µM	–	–
N[C@H](C(=O)N1CCCC1)[C@H]1CC[C@@H](NC(=O)Nc2cccc3ccccc23)C1	110 nM	270 nM	> 100 µM	–	–
CN(C)S(=O)(=O)c1ccc(S(=O)(=O)N[C@H]2CC[C@H]([C@H](N)C(=O)N3CCCC3)C2)cc1	110 nM	53 nM	> 100 µM	–	–
N[C@H](C(=O)N1CCCC1)[C@H]1CCC[C@H](O)C1	290 nM	40000 nM	> 100 µM	> 100 µM	–
COc1ccc(NC(=O)O[C@@H]2CCC[C@H]([C@H](N)C(=O)N3CCCC3)C2)cc1	180 nM	2500 nM	> 100 µM	> 100 µM	–
CS(=O)(=O)c1ccccc1S(=O)(=O)N[C@H]1CC[C@H]([C@H](N)C(=O)N2CCCC2)C1	150 nM	1000 nM	> 100 µM	> 100 µM	–
N[C@H](C(=O)N1CCCC1)[C@@H]1CC[C@@H](NC(=O)Nc2cccc3ccccc23)C1	94 nM	430 nM	> 100 µM	–	–
COc1ccc(NC(=O)O[C@H]2CC[C@H]([C@H](N)C(=O)N3CCCC3)C2)cc1	270 nM	1400 nM	> 100 µM	–	–
N[C@H](C(=O)N1CCCC1)[C@H]1CC[C@@H](NS(=O)(=O)c2ccc(OC(F)(F)F)cc2)C1	550 nM	750 nM	> 100 µM	> 100 µM	–
N[C@H](C(=O)N1CCCC1)[C@H]1CC[C@H](O)C1	840 nM	46000 nM	> 100 µM	> 100 µM	–
COc1ccc(NC(=O)O[C@H]2CCC[C@H]([C@H](N)C(=O)N3CCSC3)C2)cc1	420 nM	440 nM	> 100 µM	–	–
CS(=O)(=O)c1ccc(S(=O)(=O)N[C@H]2CC[C@@H]([C@H](N)C(=O)N3CCCC3)C2)cc1	420 nM	4000 nM	> 100 µM	> 100 µM	–
CS(=O)(=O)NCCS(=O)(=O)N[C@@H]1CC[C@@H]([C@H](N)C(=O)N2CCCC2)C1	71 nM	21000 nM	> 100 µM	–	> 100 µM

— ChEMBL document CHEMBL1148427, “Diastereoselective synthesis and configuration-dependent activity of (3-substituted-cycloalkyl)glycine pyrrolidides and thiazolidides as dipeptidyl peptidase IV inhibitors” (Bioorg Med Chem Lett, 2004)
